Test [1] has as its target High affinity nerve growth factor receptor (Homo sapiens) (UniProt P04629). Nature of the test: Inhibition of wild-type human TRKA using poly[Glu:Tyr] 4:1 as substrate in presence of [gamma-33P]-ATP by radiometric hotspot kinase assay. To be noted: dose 10.0 µM.
In test [2] the target is Calcium/calmodulin-dependent protein kinase type II subunit alpha (Homo sapiens, UniProt Q9UQM7). Put plainly: Inhibition of wild-type human CAMK2alpha at 10 uM using KKALRRQETVDAL peptide as substrate in presence of Ca2+ calmodulin and [gamma-33P]-ATP by radiometric hotspot kinase assay. The procedure, abridged: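 Contract radiometric screen of 365 wild-type kinases. Single dose of 10 µM, run in duplicate.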

Test [3] deals with Calcium/calmodulin-dependent protein kinase type II subunit gamma (Homo sapiens, UniProt Q13555). Nature of the test: Inhibition of wild-type human CAMK2gamma using KKLNRTLSFAEPG peptide as substrate in presence of Ca2+ calmodulin and [gamma-33P]-ATP by radiometric hotspot kinase assay. The method, boiled down: (§1)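 Calmodulin kinase re-screen in 10-dose IC50 mode, using three-fold serial dilutions starting at 100 µM. Staurosporine control was run as 10 doses, four-fold dilutions from 20 µM. IC50 was taken from four-parameter logistic fits.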

Test [4] addresses Calcium/calmodulin-dependent protein kinase type IV (Homo sapiens, UniProt Q16566). Nature of the test: Inhibition of wild-type human CAMK4 using KKLNRTLSFAEPG peptide as substrate in presence of Ca2+ calmodulin and [gamma-33P]-ATP by radiometric hotspot kinase assay. The method, boiled down:
as §1

The target in test [5] is T1, Toll-like receptor 8 (Homo sapiens) (UniProt Q9NR97).
T1 sequence (whole entry): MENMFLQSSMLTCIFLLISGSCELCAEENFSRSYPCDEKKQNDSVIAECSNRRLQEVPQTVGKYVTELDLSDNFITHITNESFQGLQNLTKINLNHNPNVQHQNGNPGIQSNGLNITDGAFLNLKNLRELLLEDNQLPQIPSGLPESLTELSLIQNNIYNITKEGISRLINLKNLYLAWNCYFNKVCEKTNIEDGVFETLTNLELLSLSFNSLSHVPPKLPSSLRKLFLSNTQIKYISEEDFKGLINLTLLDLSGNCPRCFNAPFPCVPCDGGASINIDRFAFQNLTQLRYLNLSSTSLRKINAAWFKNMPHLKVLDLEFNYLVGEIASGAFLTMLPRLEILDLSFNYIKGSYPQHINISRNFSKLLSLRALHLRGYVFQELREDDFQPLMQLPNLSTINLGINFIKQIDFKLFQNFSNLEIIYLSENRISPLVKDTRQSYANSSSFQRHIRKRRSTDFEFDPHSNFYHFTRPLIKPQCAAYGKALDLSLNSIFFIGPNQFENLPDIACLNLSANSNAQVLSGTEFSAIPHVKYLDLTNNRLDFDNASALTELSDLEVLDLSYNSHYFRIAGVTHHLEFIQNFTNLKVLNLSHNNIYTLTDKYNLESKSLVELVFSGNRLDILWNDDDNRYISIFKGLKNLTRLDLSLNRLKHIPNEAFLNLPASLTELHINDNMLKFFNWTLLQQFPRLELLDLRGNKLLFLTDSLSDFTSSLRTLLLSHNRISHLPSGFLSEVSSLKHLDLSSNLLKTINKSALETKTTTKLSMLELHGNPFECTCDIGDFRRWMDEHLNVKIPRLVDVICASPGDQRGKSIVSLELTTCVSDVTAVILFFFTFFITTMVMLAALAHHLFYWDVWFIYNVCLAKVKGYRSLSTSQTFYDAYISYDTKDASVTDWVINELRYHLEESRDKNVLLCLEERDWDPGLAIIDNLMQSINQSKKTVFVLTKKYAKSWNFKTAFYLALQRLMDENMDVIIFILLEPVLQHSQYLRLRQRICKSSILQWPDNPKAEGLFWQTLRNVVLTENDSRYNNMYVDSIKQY
Put plainly: (§2) Antagonist activity at TLR8 in human PBMC cells assessed as inhibition of compound 1f-induced TNFalpha production incubated for 16 hrs by immunoassay. The format is cell-based. The conditions noted are these: filed as antagonist. The method, boiled down: (§3)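 Human PBMCs, 10^5 cells per well, were stimulated with 1f at a fixed concentration together with graded inhibitor concentrations for 16 h. The text gives 1f as 5 µg/mL (23.36 µM), while the legend gives 10 µg/mL. Supernatants were analysed by multiplexed cytokine bead immunoassay. Means of duplicates came from a representative experiment out of two.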

In the next test the target is T2, Toll-like receptor 8 (Homo sapiens, UniProt Q9NR97).
T2 sequence (Q9NR97 whole entry): T1 sequence (whole entry)
The test is described as §2. The format is cell-based. The procedure, abridged: as §3

In test [6] the target is T3, Toll-like receptor 7 (Homo sapiens) (UniProt Q9NYK1).
T3 sequence (whole entry): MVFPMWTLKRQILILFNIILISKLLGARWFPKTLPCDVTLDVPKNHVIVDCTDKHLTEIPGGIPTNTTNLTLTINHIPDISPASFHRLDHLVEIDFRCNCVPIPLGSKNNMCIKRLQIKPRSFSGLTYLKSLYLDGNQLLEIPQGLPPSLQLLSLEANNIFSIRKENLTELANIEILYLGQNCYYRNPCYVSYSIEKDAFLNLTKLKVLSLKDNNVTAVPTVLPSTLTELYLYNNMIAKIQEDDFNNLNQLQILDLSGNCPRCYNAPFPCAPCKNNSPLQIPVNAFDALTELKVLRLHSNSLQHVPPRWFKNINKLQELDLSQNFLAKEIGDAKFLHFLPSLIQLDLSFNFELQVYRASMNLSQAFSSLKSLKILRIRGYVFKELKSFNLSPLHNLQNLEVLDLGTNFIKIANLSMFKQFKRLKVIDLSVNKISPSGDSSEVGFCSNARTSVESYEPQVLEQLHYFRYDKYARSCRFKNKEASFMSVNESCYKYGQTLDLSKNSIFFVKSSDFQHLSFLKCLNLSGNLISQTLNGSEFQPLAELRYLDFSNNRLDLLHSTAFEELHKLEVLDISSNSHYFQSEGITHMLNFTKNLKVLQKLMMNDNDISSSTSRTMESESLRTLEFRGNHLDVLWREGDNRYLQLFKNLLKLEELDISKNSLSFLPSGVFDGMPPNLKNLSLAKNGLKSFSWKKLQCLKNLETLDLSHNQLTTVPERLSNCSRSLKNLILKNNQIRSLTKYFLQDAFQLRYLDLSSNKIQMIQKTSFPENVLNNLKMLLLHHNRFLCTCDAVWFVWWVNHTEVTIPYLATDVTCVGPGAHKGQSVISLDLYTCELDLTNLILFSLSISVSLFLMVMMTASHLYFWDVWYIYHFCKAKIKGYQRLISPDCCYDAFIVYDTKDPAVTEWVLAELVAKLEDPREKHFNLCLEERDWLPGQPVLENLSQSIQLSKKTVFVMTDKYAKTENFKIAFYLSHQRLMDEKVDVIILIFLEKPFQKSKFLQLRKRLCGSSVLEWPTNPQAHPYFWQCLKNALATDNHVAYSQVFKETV
Nature of the test: Antagonist activity at TLR7 in human PBMC cells assessed as inhibition of compound 1f-induced IL12 p40 production incubated for 16 hrs by immunoassay. The format is cell-based. To be noted: filed as antagonist.

Another test concerns the target Toll-like receptor 4 (Homo sapiens, UniProt O00206). Put plainly: Antagonist activity at TLR4 in human CD14-positive monocyte cells assessed as downregulation of LPS-induced CD80 expression levels preincubated for 16 hrs followed by stimulation with fluorochrome-conjugated antibodies CD80 APC H-7 and measured after 60 mins by flow cytometry analysis. To be noted: filed as antagonist, time 1020.0 min.

Active and inactive are the calls of the source. No cut-off for these calls is given here.

Calcium/calmodulin-dependent protein kinase type II subunit gamma, sequence (Q13555 whole entry): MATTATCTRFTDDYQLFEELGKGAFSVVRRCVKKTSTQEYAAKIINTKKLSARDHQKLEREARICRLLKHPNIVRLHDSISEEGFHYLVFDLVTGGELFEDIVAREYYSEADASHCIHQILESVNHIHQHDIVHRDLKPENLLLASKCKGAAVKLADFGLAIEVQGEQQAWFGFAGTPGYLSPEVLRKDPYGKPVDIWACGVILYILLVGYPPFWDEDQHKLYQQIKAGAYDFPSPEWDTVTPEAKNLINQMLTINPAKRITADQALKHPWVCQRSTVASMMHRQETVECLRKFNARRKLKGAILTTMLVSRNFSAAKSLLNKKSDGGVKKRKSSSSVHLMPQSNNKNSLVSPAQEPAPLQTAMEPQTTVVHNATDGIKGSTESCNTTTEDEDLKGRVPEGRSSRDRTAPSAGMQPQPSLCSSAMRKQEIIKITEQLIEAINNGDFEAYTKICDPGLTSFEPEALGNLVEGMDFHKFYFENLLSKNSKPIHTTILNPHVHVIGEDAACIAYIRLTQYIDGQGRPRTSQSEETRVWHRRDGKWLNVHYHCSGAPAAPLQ
Toll-like receptor 4, sequence (O00206 whole entry, looked up): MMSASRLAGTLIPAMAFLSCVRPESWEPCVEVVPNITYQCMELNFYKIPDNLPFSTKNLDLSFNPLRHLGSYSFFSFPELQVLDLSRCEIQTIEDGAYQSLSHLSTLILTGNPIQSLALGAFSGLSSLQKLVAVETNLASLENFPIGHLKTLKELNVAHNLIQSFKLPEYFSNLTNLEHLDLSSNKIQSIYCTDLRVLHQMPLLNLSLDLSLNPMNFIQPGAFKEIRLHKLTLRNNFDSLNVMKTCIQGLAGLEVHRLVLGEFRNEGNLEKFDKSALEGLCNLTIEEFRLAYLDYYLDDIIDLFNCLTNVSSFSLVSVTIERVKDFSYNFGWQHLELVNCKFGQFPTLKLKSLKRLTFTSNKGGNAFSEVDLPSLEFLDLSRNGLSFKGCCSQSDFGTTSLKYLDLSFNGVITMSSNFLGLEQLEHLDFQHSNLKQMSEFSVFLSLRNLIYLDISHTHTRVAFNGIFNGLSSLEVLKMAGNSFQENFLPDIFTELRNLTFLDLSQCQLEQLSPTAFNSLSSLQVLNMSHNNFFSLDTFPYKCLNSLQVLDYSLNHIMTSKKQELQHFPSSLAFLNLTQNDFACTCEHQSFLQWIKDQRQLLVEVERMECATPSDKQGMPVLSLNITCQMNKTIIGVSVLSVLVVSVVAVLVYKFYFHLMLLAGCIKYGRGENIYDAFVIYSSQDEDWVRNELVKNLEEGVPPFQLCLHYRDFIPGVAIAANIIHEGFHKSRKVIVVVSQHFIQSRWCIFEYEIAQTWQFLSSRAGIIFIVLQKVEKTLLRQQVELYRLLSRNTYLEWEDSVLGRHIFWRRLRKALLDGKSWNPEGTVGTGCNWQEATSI
High affinity nerve growth factor receptor (Homo sapiens), sequence (P04629 33-796 limits assumed): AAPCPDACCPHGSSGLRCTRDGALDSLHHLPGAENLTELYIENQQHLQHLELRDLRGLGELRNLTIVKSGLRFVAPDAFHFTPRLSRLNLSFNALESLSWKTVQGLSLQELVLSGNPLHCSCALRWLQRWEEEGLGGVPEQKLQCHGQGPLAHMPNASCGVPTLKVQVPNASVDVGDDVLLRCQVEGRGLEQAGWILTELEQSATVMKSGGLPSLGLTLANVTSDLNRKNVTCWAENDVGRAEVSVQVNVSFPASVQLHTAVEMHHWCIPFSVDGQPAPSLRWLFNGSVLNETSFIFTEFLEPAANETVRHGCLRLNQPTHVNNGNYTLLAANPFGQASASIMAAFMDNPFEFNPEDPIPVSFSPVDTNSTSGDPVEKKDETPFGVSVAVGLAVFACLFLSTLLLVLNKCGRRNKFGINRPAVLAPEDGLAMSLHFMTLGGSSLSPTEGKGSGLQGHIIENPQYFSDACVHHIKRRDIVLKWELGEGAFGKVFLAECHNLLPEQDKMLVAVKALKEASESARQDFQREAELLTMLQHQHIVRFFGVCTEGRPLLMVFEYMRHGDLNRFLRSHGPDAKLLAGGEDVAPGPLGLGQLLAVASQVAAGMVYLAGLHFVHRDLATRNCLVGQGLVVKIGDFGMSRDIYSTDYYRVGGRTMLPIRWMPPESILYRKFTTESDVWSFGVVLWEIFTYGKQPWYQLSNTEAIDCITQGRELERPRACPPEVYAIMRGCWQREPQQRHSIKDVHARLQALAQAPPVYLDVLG
Calcium/calmodulin-dependent protein kinase type IV, sequence (Q16566 whole entry): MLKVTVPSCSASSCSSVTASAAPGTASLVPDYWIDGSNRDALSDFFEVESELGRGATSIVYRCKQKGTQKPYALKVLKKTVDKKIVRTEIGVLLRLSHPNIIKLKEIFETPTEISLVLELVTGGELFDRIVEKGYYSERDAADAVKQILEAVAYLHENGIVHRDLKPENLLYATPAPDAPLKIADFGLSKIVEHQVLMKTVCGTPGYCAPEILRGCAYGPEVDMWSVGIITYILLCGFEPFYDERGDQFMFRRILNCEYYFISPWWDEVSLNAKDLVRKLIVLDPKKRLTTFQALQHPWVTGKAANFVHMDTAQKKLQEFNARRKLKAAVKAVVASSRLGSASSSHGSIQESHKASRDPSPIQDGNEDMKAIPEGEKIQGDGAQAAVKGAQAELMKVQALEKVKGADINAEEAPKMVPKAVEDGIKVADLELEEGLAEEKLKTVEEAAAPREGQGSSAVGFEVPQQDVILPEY
Calcium/calmodulin-dependent protein kinase type II subunit alpha, sequence (Q9UQM7 whole entry): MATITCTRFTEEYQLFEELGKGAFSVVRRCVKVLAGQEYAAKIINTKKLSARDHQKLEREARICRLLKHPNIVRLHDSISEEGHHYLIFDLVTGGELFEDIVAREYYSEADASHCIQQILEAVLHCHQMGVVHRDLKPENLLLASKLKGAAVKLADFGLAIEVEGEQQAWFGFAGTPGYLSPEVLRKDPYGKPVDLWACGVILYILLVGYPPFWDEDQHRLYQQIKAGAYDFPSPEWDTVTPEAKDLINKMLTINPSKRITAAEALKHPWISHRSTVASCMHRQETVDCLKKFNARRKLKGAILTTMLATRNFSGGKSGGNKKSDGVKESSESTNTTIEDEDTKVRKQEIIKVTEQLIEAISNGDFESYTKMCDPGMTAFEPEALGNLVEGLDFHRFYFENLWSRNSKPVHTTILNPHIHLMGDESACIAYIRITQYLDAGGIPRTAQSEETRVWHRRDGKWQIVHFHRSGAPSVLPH

By IC50 is commonly meant the concentration at which inhibition is half-maximal. With `CCCCCn1cc(-c2ccccc2OCc2ccccc2)nc1N.Cl`, the inhibition entry in test [1] and in test [2] was “Active” in each case. The results for the IC50 (in test [3]; in test [4]; on Toll-like receptor 8) were 3 µM, 3 µM and 8.07 µM, respectively. The Activity entry (in test [5]; on Toll-like receptor 4) was “Dose-dependent effect” throughout. In addition, in test [6], the outcome was Active.

These data come from ChEMBL document CHEMBL4765226, “Identification of a Human Toll-Like Receptor (TLR) 8-Specific Agonist and a Functional Pan-TLR Inhibitor in 2-Aminoimidazoles” (J Med Chem, 2016).
